In PMC3172994 (Biochemistry, 2011):
Values joined by “and” are separate entries in the source; they are usually repeats but may differ in a detail not shown here. Identical values can stand only once. Like-named read-outs stand apart in the source and are kept apart here.

Experiments:
[1] = target: thrombin; details: cited from earlier work
[2] = target: T1, human α-thrombin (Homo sapiens, UniProt P00734); experiment: PABA fluorescence titration of SOS binding to human thrombin; details: for ΔG° / ΔFMAX / Kd: pH 7.4, 25 °C; for ΔFMAX: PABA fluorescence λEM 370 nm; for Kd: read-out: KD,OBS
[3] = target: T1, human α-thrombin; type: biochemical
Procedure, shortened: (§1)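 Purified α-thrombin with the test compound in 20 mM phosphate or Tris, pH 7.4, 150 mM NaCl, 0.1 mM EDTA or CaCl₂, 0.1% PEG 8000. Cuvette format: 5 nM enzyme, 50 μM Spectrozyme TH, room temperature. Plate format: 12.5 nM enzyme, 10 min preincubation at 25 °C. Initial A405 rate taken as activity relative to a no-compound control. A logistic fit gave IC50, Hill slope and maximal inhibition (from Y0, YM).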

[4] = target: BT (bovine thrombin) (Bos taurus, UniProt P00735); type: biochemical; details: not shown
Procedure, shortened: as §1

[5] = target: HT cleavage of human fibrinogen (Homo sapiens, UniProt P00734); experiment: Turbidimetric assay of thrombin cleavage of fibrinogen; type: biochemical; details: 0.7 - 1.8 mM SOS, turbidity at 600 nm
[6] = test system: thrombin; details: cited from earlier work; remark: listed apart in the source
[7] = pH 7.4, I = 0.15, 25 °C, Spectrozyme TH

N=C(N)c1ccc(N)cc1 [PABA, p-aminobenzamidine]
Kd [1]: 60 to 80 µM

O=S(=O)(O)OC[C@H]1O[C@@](COS(=O)(=O)O)(O[C@H]2O[C@H](COS(=O)(=O)O)[C@@H](OS(=O)(=O)O)[C@H](OS(=O)(=O)O)[C@H]2OS(=O)(=O)O)[C@@H](OS(=O)(=O)O)[C@@H]1OS(=O)(=O)O [SOS, Sucrose octasulfate]
contribution due to non-ionic forces [2]: 2.4 kcal/mol | maximal decrease in fluorescence at 370 nm ([2]; 20 mM sodium phosphate, pH 7.4, 50 mM NaCl): approximately 5% | ΔG° ([2]; 50 mM NaCl): 7.9 ± 0.1 kcal/mol | ΔFMAX ([2]; 50 mM NaCl): −4.8±0.1% | ΔG° ([2]; 150 mM NaCl): 6.4 ± 0.2 kcal/mol | ΔFMAX ([2]; 150 mM NaCl): −6.4±0.3% | ΔG° ([2]; 250 mM NaCl): 5.2 ± 0.2 kcal/mol | ΔFMAX ([2]; 250 mM NaCl): −9.2±0.6% | non-ionic contribution relative to heparin - HT complex ([2]; SOS - HT vs heparin - HT): approximately 12.5 fold | slope of logKD,OBS vs log[Na+] ([2]; pH 7.4): 3.8 ± 0.5 | contribution of non-ionic forces, share of total binding energy ([2]; pH 7.4, I 0.15): approximately 35% | ionic binding energy ([2]; pH 7.4, I = 0.15, 25 °C): 4.5 kcal/mol | Kd ([2]; 50 mM NaCl, I = 0.085): ~1.4 µM and 1.4 µM | Kd ([2]; 150 mM NaCl): 22 ± 4 µM | Kd ([2]; 250 mM NaCl): 149 ± 25 µM | maximal inhibition of Spectrozyme TH hydrolysis ([3]; HT, from Y0 and YM of equation 3): 13.5 ± 0.2% | Hill slope [3, 7]: 1.5 ± 0.5 | IC50 [3, 7]: 4.5 ± 1.1 µM | maximal inhibition of Spectrozyme TH hydrolysis [4]: 20 ± 2.0% | effect on fibrinogen cleavage profile [5]: gradual increase in the lag time of cleavage | inhibition of thrombin hydrolysis of CBS31.39 [6]: ≤ 10%
